Results published in ChEMBL document CHEMBL2321806 (J Med Chem, 2013).
The source made the active and inactive calls. The calls are words filed in the database; no cut-off is given here.

Assays:
Insulin-degrading enzyme [1] = target: T1, Insulin-degrading enzyme (Homo sapiens, UniProt P14735); assay: Inhibition of human recombinant IDE-mediated FRET1 degradation; details: read-out: Ki(app)
Insulin-degrading enzyme [2] = target: T1, Insulin-degrading enzyme; assay: Inhibition of human recombinant IDE-mediated fluorescein-Abeta-(1-40)-Lys-biotin degradation; details: read-out: Ki(app)
Summary of the method: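 Aβ (200 nM) degradation by recombinant human IDE at 22 °C in HEPES pH 7.4 buffer with 100 mM NaCl, 10 mM MgCl₂, 0.05% BSA.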

Insulin-degrading enzyme [3] = target: T1, Insulin-degrading enzyme; assay: Inhibition of human recombinant IDE-mediated insulin degradation; details: read-out: Ki(app)
Summary of the method: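 Insulin (2 nM) breakdown by recombinant human IDE in 50 mM HEPES pH 7.4, 100 mM NaCl, 10 mM MgCl₂, 0.05% BSA at 22 °C.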

[4] = target: T2, Matrilysin (Homo sapiens) (UniProt P09237); assay: (§1) Inhibition of MMP7 (unknown origin)-mediated omniMMP degradation
T2 sequence (whole entry): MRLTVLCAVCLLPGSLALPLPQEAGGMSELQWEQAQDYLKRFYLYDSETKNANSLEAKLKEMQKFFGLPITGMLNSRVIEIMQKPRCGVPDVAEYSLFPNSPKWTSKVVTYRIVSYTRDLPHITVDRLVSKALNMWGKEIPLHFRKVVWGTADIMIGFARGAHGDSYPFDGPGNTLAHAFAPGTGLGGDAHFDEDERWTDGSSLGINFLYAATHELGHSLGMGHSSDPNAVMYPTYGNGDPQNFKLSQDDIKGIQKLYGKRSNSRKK
Summary of the method: (§2)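 Each protease (NEP, ECE1, ACE, MMP-2, MMP-7) was tested against the shared fluorogenic peptide substrate OmniMMP, with inhibitor concentrations up to 10 μM. IC50 values were taken from the dose-response data.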

[5] = target: 72 kDa type IV collagenase (Homo sapiens) (UniProt P08253); assay: Inhibition of MMP2 (unknown origin)-mediated omniMMP degradation up to 10 uM; summary of the method: as §2
[6] = target: T2, Matrilysin (Homo sapiens); assay: Inhibition of MMP7 (unknown origin)-mediated omniMMP degradation up to 10 uM; summary of the method: as §2
[7] = target: Angiotensin-converting enzyme (Homo sapiens) (UniProt P12821); assay: Inhibition of ACE (unknown origin)-mediated omniMMP degradation up to 10 uM; summary of the method: as §2
[8] = target: Neprilysin (Homo sapiens) (UniProt P08473); assay: Inhibition of NEP (unknown origin)-mediated omniMMP degradation up to 10 uM; summary of the method: as §2
[9] = target: T3, Endothelin-converting enzyme 1 (Homo sapiens) (UniProt P42892); assay: Inhibition of ECE1 (unknown origin)-mediated omniMMP degradation up to 10 uM; summary of the method: as §2
T3 sequence (whole entry): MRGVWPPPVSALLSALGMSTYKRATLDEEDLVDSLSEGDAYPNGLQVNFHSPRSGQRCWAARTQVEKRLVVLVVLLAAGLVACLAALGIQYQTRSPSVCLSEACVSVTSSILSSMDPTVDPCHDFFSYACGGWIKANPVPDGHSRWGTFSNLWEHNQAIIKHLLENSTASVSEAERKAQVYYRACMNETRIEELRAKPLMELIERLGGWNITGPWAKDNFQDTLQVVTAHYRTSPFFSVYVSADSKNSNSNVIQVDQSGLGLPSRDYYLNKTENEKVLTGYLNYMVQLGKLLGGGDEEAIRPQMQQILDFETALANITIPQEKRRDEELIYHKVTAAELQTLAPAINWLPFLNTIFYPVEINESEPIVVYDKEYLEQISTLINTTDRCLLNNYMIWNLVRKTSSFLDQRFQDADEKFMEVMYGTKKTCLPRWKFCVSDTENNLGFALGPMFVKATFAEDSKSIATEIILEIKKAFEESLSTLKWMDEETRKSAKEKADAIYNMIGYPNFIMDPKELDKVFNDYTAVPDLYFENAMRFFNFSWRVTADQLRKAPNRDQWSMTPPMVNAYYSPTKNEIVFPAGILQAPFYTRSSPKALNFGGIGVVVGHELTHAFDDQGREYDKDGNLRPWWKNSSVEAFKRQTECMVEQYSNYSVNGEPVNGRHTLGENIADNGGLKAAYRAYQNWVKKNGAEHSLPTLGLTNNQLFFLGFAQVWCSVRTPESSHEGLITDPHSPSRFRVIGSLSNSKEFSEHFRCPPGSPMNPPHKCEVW

Insulin-degrading enzyme [10] = target: T1, Insulin-degrading enzyme; assay: Selectivity ratio of apparent Ki for human recombinant IDE-mediated insulin degradation to apparent Ki for human recombinant IDE-mediated FRET1 degradation
Matrilysin = target: T4, Matrilysin (Homo sapiens, UniProt P09237); assay: as §1; summary of the method: as §2
T4 sequence (P09237 whole entry): T2 sequence (whole entry)

T1 sequence (P14735 whole entry): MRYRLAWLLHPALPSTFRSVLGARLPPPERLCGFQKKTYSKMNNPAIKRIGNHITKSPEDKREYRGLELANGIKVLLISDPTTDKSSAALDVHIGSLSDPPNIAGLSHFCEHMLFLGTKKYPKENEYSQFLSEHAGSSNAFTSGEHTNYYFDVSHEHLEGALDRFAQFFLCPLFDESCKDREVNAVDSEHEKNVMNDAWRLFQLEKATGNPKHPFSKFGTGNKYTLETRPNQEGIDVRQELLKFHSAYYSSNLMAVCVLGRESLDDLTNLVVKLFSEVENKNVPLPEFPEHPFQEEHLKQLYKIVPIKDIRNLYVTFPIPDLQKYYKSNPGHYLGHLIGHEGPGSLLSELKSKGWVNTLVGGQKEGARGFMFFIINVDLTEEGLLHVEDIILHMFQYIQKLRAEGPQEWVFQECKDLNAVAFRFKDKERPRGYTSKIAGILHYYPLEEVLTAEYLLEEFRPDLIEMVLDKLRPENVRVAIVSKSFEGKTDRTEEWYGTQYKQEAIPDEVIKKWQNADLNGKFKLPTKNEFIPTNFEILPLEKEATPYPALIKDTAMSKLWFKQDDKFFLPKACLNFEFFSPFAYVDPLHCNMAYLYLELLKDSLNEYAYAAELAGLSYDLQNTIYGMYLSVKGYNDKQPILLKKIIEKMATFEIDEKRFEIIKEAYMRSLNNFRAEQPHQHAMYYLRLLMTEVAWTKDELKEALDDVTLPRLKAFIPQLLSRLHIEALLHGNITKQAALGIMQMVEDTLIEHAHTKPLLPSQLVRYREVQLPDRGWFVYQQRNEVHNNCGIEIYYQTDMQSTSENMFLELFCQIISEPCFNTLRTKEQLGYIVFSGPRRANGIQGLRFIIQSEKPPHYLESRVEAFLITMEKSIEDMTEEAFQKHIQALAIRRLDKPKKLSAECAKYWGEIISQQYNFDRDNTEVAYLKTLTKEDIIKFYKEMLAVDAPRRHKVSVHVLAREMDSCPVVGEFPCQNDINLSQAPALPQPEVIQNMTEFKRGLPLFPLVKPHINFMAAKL
Angiotensin-converting enzyme (Homo sapiens), sequence (P12821 whole entry): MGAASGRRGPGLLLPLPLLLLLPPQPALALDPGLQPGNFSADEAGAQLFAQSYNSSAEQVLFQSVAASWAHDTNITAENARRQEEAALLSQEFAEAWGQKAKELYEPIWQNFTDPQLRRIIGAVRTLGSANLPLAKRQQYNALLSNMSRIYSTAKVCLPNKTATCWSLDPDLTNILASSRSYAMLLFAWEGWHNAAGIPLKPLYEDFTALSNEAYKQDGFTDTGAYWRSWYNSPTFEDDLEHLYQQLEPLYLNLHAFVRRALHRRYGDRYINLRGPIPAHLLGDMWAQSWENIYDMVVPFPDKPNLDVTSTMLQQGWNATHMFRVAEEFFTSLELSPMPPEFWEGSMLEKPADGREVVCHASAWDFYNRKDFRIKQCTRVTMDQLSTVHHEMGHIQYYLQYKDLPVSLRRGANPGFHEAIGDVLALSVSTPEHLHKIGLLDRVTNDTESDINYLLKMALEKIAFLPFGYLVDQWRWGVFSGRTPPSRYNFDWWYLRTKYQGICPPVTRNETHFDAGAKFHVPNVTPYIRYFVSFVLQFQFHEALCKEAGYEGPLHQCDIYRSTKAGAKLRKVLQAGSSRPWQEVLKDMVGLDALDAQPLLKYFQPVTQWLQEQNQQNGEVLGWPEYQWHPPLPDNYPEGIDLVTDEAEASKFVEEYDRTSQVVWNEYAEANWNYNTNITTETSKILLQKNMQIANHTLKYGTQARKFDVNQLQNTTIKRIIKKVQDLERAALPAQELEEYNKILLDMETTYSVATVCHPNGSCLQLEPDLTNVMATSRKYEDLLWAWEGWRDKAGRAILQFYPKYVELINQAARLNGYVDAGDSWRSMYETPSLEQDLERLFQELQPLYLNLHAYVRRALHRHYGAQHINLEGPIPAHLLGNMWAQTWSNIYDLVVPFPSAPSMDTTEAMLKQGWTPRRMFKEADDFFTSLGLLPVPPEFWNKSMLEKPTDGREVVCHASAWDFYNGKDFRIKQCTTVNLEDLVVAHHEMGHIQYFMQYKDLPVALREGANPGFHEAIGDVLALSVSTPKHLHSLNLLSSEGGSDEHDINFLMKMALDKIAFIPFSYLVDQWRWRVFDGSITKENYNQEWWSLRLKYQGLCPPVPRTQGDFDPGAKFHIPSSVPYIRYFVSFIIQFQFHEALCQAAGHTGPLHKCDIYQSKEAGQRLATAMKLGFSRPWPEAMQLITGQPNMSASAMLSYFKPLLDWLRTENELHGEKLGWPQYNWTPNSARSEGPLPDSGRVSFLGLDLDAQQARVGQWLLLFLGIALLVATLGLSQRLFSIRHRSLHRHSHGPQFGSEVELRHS
Neprilysin (Homo sapiens), sequence (P08473 whole entry): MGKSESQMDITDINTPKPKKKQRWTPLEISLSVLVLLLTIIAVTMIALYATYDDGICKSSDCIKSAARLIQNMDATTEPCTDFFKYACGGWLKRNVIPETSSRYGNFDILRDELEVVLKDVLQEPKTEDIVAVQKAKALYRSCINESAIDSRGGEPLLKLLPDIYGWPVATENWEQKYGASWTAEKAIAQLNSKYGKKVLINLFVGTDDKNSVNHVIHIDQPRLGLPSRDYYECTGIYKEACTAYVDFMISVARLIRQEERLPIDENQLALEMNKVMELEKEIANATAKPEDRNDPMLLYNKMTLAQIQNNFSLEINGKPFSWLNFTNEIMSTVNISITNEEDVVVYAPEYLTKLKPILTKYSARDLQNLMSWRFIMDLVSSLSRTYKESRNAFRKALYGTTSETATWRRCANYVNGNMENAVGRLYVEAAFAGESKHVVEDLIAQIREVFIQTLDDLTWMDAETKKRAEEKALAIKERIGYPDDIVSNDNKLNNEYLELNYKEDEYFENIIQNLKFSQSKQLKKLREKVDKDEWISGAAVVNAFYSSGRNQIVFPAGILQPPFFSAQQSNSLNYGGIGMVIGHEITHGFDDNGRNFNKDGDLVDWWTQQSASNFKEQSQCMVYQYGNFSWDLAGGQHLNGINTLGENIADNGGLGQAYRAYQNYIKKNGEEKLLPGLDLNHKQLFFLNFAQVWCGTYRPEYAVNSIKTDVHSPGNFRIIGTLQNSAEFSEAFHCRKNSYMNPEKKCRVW
72 kDa type IV collagenase (Homo sapiens), sequence (P08253 110-660 limits assumed): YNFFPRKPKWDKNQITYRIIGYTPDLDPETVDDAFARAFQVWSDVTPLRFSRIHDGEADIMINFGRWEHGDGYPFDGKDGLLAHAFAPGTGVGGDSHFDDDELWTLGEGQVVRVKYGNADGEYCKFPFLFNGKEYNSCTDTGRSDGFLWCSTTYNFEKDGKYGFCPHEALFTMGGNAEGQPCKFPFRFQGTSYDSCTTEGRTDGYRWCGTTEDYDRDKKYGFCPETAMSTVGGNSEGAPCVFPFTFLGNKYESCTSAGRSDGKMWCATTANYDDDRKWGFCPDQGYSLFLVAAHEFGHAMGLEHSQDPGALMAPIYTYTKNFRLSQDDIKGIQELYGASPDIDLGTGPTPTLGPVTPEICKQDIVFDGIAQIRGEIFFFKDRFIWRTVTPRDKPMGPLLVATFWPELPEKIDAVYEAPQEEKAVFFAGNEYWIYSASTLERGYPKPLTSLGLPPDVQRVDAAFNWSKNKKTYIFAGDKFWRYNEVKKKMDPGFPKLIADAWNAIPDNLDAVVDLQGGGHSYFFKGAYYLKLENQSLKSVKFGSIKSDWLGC

Row | Compound | Ki (Insulin-degrading enzyme [1]) | Ki (Insulin-degrading enzyme [2]) | Ki (Insulin-degrading enzyme [3]) | further results
1 | NC(=O)[C@H](CCCN=C(N)N)NC(=O)[C@H](Cc1ccc2ccccc2c1)[C@H](O)C(=O)NO | 7750 nM | – | – | –
2 | NC(=O)[C@H](CCCN=C(N)N)NC(=O)[C@@H](CC(=O)NO)Cc1ccc2ccccc2c1 | 1150 nM | – | – | –
3 | N=C(N)NCCC[C@H](NC(=O)[C@@H](CC(=O)NO)Cc1ccc2ccccc2c1)C(=O)N[C@@H](Cc1c[nH]c2ccccc12)C(=O)N[C@@H](CCC(=O)O)C(N)=O | 2.96 nM | 21.7 nM | 37.9 nM | inhibition [4]: Active
4 | N=C(N)NCCC[C@H](NC(=O)[C@H](Cc1ccc2ccccc2c1)[C@@H](O)C(=O)NO)C(=O)N[C@@H](Cc1c[nH]c2ccccc12)C(=O)N[C@@H](CCC(=O)O)C(N)=O | – | – | – | inhibition [5]: inactive; inhibition [6]: inactive; inhibition [7]: inactive; inhibition [8]: inactive; inhibition [9]: inactive
5 | N=C(N)NCCC[C@@H](NC(=O)[C@@H](Cc1c[nH]c2ccccc12)NC(=O)[C@H](N)CCC(=O)O)C(=O)N[C@H](Cc1ccc2ccccc2c1)C(=O)NO | – | – | – | Ratio Ki(app) (Insulin-degrading enzyme [10]): > 60
6 | NC(=O)[C@H](CCC(=O)O)NC(=O)[C@H](Cc1c[nH]c2ccccc12)NC(=O)[C@H](CCCN=C(N)N)NC(=O)[C@H](Cc1ccc2ccccc2c1)[C@H](O)C(=O)NO | 25.9 nM | 70.3 nM | 275 nM | IC50 (Matrilysin): 1150 nM
7 | C=CCOC(=O)[C@H](CCCN=C(N)N)NC(=O)[C@@H](CC(=O)NO)Cc1ccc2ccccc2c1 | 87 nM | 107 nM | 1280 nM | –
8 | NC(=O)[C@H](CCC(=O)O)NC(=O)[C@H](Cc1c[nH]c2ccccc12)NC(=O)[C@H](CCCN=C(N)N)NC(=O)[C@H](Cc1ccc2ccccc2c1)[C@@H](O)C(=O)NO | 103 nM | 927 nM | 1890 nM | –
9 | N=C(N)NCCC[C@H](NC(=O)[C@H](CC(=O)NO)Cc1ccc2ccccc2c1)C(=O)N[C@@H](Cc1c[nH]c2ccccc12)C(=O)N[C@@H](CCC(=O)O)C(N)=O | 73.3 nM | – | – | –
10 | NC(=O)[C@H](CCCN=C(N)N)NC(=O)[C@H](CC(=O)NO)Cc1ccc2ccccc2c1 | > 33000 nM | – | – | –
11 | NC(=O)[C@H](CCCN=C(N)N)NC(=O)[C@H](Cc1ccc2ccccc2c1)[C@@H](O)C(=O)NO | 7020 nM | – | – | –

Continued, in another order:

Row | Ki (Insulin-degrading enzyme [1]) | Ki (Insulin-degrading enzyme [2]) | Ki (Insulin-degrading enzyme [3]) | Compound | further results
12 | 43.7 nM | 1.4 nM | 410 nM | CC(=O)N[C@@H](CCC(=O)NCCNc1cccc2c(S(=O)(=O)O)cccc12)C(=O)N[C@H](Cc1ccc(O)cc1)C(=O)N(C(=O)c1ccccc1)[C@H](Cc1ccccc1)C(=O)N[C@H](Cc1ccc2ccccc2c1)C(=O)NO | –
13 | > 33000 nM | – | – | N=C(N)NCCCC[C@H](NC(=O)[C@@H](CC(=O)NO)Cc1ccc2ccccc2c1)C(N)=O | –
14 | 23.1 nM | 246 nM | 171 nM | CC[C@@H](C)[C@H]1NC(=O)[C@@H](Cc2ccccc2)NC(=O)[C@@H](Cc2cnc[nH]2)NC(=O)[C@@H](CC(=O)O)NC(=O)CC[C@H](C(=O)N[C@H](Cc2c[nH]c3ccccc23)C(=O)N[C@H](CCCN=C(N)N)C(=O)N[C@H](Cc2ccc3ccccc3c2)C(=O)NO)NC(=O)[C@@H](CCCN=C(N)N)NC1=O | –
15 | 49.8 nM | 228 nM | 3260 nM | NC(N)=NCCC[C@@H](NC(=O)[C@@H](Cc1c[nH]c2ccccc12)NC(=O)[C@H](N)CCC(=O)O)C(=O)N[C@H](Cc1ccc2ccccc2c1)C(=O)NO | –
16 | 5280 nM | – | – | C=CCOC(=O)[C@H](CCCNC(=N)N)NC(=O)[C@H](CC(=O)NO)Cc1ccc2ccccc2c1 | –
17 | > 33000 nM | – | – | N=C(N)NCCCC[C@H](NC(=O)[C@H](Cc1ccc2ccccc2c1)[C@H](O)C(=O)NO)C(N)=O | –
18 | > 33000 nM | – | – | N=C(N)NCCCC[C@H](NC(=O)[C@H](CC(=O)NO)Cc1ccc2ccccc2c1)C(N)=O | –
19 | 85.1 nM | 365 nM | 833 nM | N=C(N)NCCC[C@@H](NC(=O)[C@@H](Cc1ccc(O)cc1)NC(=O)[C@H](N)CCC(=O)O)C(=O)N[C@H](Cc1ccc2ccccc2c1)C(=O)NO | –
20 | 78 nM | – | – | CC(=O)N[C@@H](CCC(=O)O)C(=O)N[C@@H](Cc1c[nH]c2ccccc12)C(=O)N[C@@H](CCCN=C(N)N)C(=O)[C@H](CC(=O)NO)Cc1ccc2ccccc2c1 | –
